# Assay results published in ChEMBL document CHEMBL1122164, “Hypolipidemic 4,5-dihydro-4-oxo-5,5-disubstituted-2-furancarboxylic acids” (1982).
# What was measured:
# Rattus norvegicus [1] = test: Effect on serum Triglycerides was determined in normal rats at a dose of 0.02 (mmol/kg)/day; assay type: functional
# How it was run: (§1)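 Normal rats, 8-10 per group, dosed daily for 7 consecutive days by gastric intubation with compound suspended in 2% Tween 80. Decapitated 3 h after last dose; serum triglycerides measured by semiautomated method. Result expressed as % change from vehicle control group mean; significance by two-tailed Student's t test.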
# Rattus norvegicus [2] = test: Effect on serum Triglycerides was determined in normal rats at a dose of 0.1 (mmol/kg)/day; assay type: functional; how it was run: as §1
# Rattus norvegicus [3] = test: Effect on serum Triglycerides was determined in normal rats at a dose of 0.2 (mmol/kg)/day; assay type: functional; how it was run: as §1
# Rattus norvegicus [4] = test: Effect on serum Triglycerides was determined in normal rats at a dose of 1 (mmol/kg)/day; assay type: functional; how it was run: as §1
# Rattus norvegicus [5] = test: Effect on serum Triglycerides was measured on control rats at a dose of 0.05 (mmol/kg)/day; assay type: functional, organism-based
# Rattus norvegicus [6] = test: Effect on serum Triglycerides was measured on control rats at a dose of 0.5 (mmol/kg)/day; assay type: functional, organism-based
# Rattus norvegicus [7] = test: Effect on serum Triglycerides was measured on treated rats at a dose of 0.05 (mmol/kg)/day; assay type: functional, organism-based
# Rattus norvegicus [8] = test: Effect on serum Triglycerides was measured on treated rats at a dose of 0.5 (mmol/kg)/day; assay type: functional, organism-based
# Rattus norvegicus [9] = test: Effect on serum Triglycerides was determined in normal rats at a dose of 0.01 (mmol/kg)/day; assay type: functional; how it was run: as §1
# Rattus norvegicus [10] = test: Effect on serum Triglycerides was determined in normal rats at a dose of 0.03 (mmol/kg)/day; assay type: functional; how it was run: as §1
# Rattus norvegicus [11] = test: Effect on serum Triglycerides levels was measured on treated rats at a dose of 0.05 (mmol/kg)/day; assay type: functional, organism-based
# Rattus norvegicus [12] = test: Effect on serum Triglycerides levels was measured on treated rats at a dose of 0.5 (mmol/kg)/day; assay type: functional, organism-based
# Rattus norvegicus [13] = test: Effect on serum Triglycerides levels was measured on control rats at a dose of 0.05 (mmol/kg)/day; assay type: functional, organism-based
# Rattus norvegicus [14] = test: Effect on serum Triglycerides levels was measured on control rats at a dose of 0.5 (mmol/kg)/day; assay type: functional, organism-based
# Rattus norvegicus [15] = test: Effect on serum Triglycerides was determined in normal rats at a dose of 0.005 (mmol/kg)/day; assay type: functional; how it was run: as §1
# Rattus norvegicus [16] = test: Effect on liver weight was measured on control rats at a dose of 0.5 (mmol/kg)/day; assay type: functional
# Rattus norvegicus [17] = test: Effect on liver weight was measured on treated rats at a dose of 0.05 (mmol/kg)/day; assay type: functional
# Rattus norvegicus [18] = test: Effect on liver weight was measured on treated rats at a dose of 0.5 (mmol/kg)/day; assay type: functional
# Rattus norvegicus [19] = test: Effect on liver weight was measured on control rats at a dose of 0.05 (mmol/kg)/day; assay type: functional
Structure (SMILES),Change (Rattus norvegicus [1]) [%],Change (Rattus norvegicus [2]) [%],Change (Rattus norvegicus [3]) [%],Change (Rattus norvegicus [4]) [%],also measured
CC1(C)OC(C(=O)O)=CC1=O,-36,-43,-36,-36,
COC(=O)C1=CC(=O)C(C)(c2ccccc2)O1 (centres undefined),-34,-40,-40,-53,
CC1(c2ccccc2)OC(=O)C(=O)CC1=O (centres undefined),-13,-27,-31,,
CC1(c2ccc(Cl)cc2)OC(C(=O)O)=CC1=O (centres undefined),-27,,-42,,
CC(C)C1(c2ccccc2)OC(C(=O)O)=CC1=O (centres undefined),-10,-2,-31,-53,
O=C(O)C1=CC(=O)C2(CCCc3ccccc32)O1 (centres undefined),,,,-43,
O=C(O)c1cccnc1,,,,,Serum TG (Rattus norvegicus [5]): 104 mg/dL; Serum TG (Rattus norvegicus [6]): 88 mg/dL; Serum TG (Rattus norvegicus [7]): 97 mg/dL; Serum TG (Rattus norvegicus [8]): 47 mg/dL
"CC1(c2ccccc2)OC(C(=O)O)=CC1=O (single isomer, unassigned; (-)) [ACIFRAN]",,-31,,,Change (Rattus norvegicus [9]): -11%; Change (Rattus norvegicus [10]): -23%
CC1(c2ccccc2)OC(C(=O)O)=CC1=O (stereo in doubt; 5b),,,,,Serum TG (Rattus norvegicus [11]): 58 mg/dL; Serum TG (Rattus norvegicus [12]): 38 mg/dL; Serum TG (Rattus norvegicus [13]): 104 mg/dL; Serum TG (Rattus norvegicus [14]): 98 mg/dL
CC1(c2ccccc2)OC(C(=O)O)=CC1=O (stereo in doubt; 5b) [ACIFRAN],-40,-44,-52,-55,Change (Rattus norvegicus [15]): -23%; Change (Rattus norvegicus [9]): -37%; Change (Rattus norvegicus [10]): -43%; Liver weight (Rattus norvegicus [16]): 10.2 g; Liver weight (Rattus norvegicus [17]): 8.7 g; Liver weight (Rattus norvegicus [18]): 10.2 g; Liver weight (Rattus norvegicus [19]): 8.5 g
CC1(c2ccccc2)OC(C(=O)O)=CC1=O (stereo in doubt; (+)-5b) [ACIFRAN],,-38,,,Change (Rattus norvegicus [9]): -39%; Change (Rattus norvegicus [10]): -29%
CCOC(=O)C(C)(C)Oc1ccc(Cl)cc1 [CLOFIBRATE],,-9,-36,-55,Liver weight (Rattus norvegicus [16]): 9 g; Liver weight (Rattus norvegicus [17]): 8.4 g; Liver weight (Rattus norvegicus [18]): 10.7 g; Liver weight (Rattus norvegicus [19]): 8.5 g; Serum TG (Rattus norvegicus [5]): 104 mg/dL; Serum TG (Rattus norvegicus [6]): 87 mg/dL; Serum TG (Rattus norvegicus [7]): 101 mg/dL; Serum TG (Rattus norvegicus [8]): 43 mg/dL
